Hits are enriched below; roughly 1.8% of the tested compounds scored in any of these assays.
MT1-MMP act inh – inhibitors of human MT1-MMP activation; P50281; HT1080 RFP-PRO-GFP cells, GFP/RFP ratio fluorescence, overnight; percent of plate control window, DMSO zero; GFP/RFP ratio change, % at 20 µM; 360,000 compounds, 0.061% hits; AID 651647;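 active = GFP/RFP ratio change of at least 30% with cell ATP level not reduced by more than half and red fluorescence within 50% of control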
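Assay system: HT1080 cells carrying an RFP-PRO-GFP reporter | Dosing: Single dose of 20 µM compound, 1% DMSO final | Incubation: Cells overnight before dosing, compound overnight, 37 °C, 5% CO2 | Evaluation: GFP/RFP fluorescence ratio | Control set: DMSO and RFP-L50D-GFP cell wells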
DAGLB inh – diacylglycerol lipase beta (human) inhibition. Q8NCG7. HEK293T DAGLB membrane lysate, EnzChek fluorogenic substrate. inhibition, % at 5.17 µM. 340,000 compounds, 0.059% hits; in the data active = inhibition above about 34%;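 note: 0% = enzyme with vehicle and 100% = wells lacking enzyme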
Target sequence (Q8NCG7 whole entry, looked up): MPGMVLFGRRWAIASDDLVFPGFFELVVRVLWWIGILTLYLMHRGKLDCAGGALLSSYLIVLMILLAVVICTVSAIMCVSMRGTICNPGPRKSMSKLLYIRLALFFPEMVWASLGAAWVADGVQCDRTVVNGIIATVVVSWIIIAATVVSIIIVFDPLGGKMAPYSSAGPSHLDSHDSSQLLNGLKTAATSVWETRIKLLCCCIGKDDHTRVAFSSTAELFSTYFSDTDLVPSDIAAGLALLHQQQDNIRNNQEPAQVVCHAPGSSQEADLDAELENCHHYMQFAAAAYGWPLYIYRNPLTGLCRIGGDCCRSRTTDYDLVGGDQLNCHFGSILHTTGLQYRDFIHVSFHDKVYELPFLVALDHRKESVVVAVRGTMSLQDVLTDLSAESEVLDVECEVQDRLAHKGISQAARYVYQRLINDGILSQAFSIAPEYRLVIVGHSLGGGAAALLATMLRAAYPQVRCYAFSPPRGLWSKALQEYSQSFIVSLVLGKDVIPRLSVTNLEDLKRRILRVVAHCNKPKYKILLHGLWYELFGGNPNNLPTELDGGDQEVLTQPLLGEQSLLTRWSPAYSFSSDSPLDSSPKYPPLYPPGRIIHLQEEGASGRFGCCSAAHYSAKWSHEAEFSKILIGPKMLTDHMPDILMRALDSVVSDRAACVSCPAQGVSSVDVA
MIN6 prolif – MIN6 beta-cell proliferation induction. AID 2380. MIN6 cells proliferation, ATPlite luminescence, 48 h; cells starved in 0.2% serum; 100% = growth in 10% serum. 330,000 compounds, 0.29% hits. proliferation, % at 10 µM;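 active = compounds whose signal lies at least 3.5 SD above the mean of all wells on their plate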;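 note: 0% = DMSO-treated cells in low-serum medium and 100% = 10% serum control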
MsrA act – activators of bovine methionine sulfoxide reductase A; 360,000 compounds, 0.3% hits; purified bovine MsrA, absorbance read-out; AID 602163; activation, % at 10.6 µM; in the data active = activation above about 7.5%;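 note: 0% = vehicle and 100% = reference activator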
MsrA inh – inhibits bovine methionine sulfoxide reductase A. purified bovine MsrA, absorbance read-out. inhibition, % at 15.5 µM. 360,000 compounds, 0.75% hits;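 note: 0% = vehicle wells with enzyme and 100% = reference inhibitor wells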
SKN-1 block – blocks SKN-1 activity in C. elegans | C. elegans VP596 Pgst-4::GFP/RFP ratio, acrylamide-induced, 24 h | inhibition, % at 21.8 µM | 360,000 compounds, 0.49% hits | AID 624304;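 active = interference check ratio from 0.5 to 1.5 plus GFP to RFP signal ratio inhibition reaching or exceeding a fixed threshold, cut at about 30% in these data, passing the limit was not always enough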
MsrA inh confirm – confirmation of bovine MsrA inhibitors; purified bovine MsrA, absorbance read-out; inhibition, % at 15.5 µM; shares compounds with MsrA inh; 2,300 compounds, 41% hits; AID 651822;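 note: coupled to thioredoxin reductase with NADPH and selenocystamine and DMSO as substrate; 0% = vehicle only and 100% = full effect of reference inhibitor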
Active calls of the source: *; / = not tested or not shown. Cut-off read from the data, not from the text of the source, unless noted: active = inhibition above about 4.5%; inactive = the rest.

SMILES | MT1-MMP act inh | DAGLB inh | MIN6 prolif | MsrA act | MsrA inh | SKN-1 block | MsrA inh confirm
COC(=O)C1=C(C)N(Cc2ccc(F)cc2)C(=S)NC1c1ccc(F)cc1 (stereo not drawn) | / | / | / | / | 0 | / | /
COCC1CN(CCc2ccc(F)cc2)S(=O)(=O)c2c(F)cccc2O1 (stereo not drawn) | / | / | / | / | 1 | / | /
COC(=O)[C@]12C[C@H](CC(=O)NCc3cccc4ccccc34)C(=O)N(Cc3ccc4c(c3)OCO4)C1=C[C@H](COCc1ccccc1)O[C@@H]2C | / | / | / | / | 1 | / | /
O=C(O)c1ccc(N/N=C/c2ccncc2)cc1 | 1 | -1 | 1 | -6 | 5.7* | 12 | 4
Nc1nc2nccc(-c3ccc(Cl)cc3)n2n1 | 4 | 3 | -1 | -5 | 5.2* | -6 | 2
O=C(O)c1ccccc1NS(=O)(=O)c1ccc(NN=Cc2ccccc2F)c([N+](=O)[O-])c1 | 8 | 24 | -5 | -7 | 5.3* | 7 | 3
COc1ccc(/C=N/N=C2\SCC(=O)N2c2c(C)n(C)n(-c3ccccc3)c2=O)cc1OC | 1 | 3 | 0 | -5 | 5.7* | 2 | 4
CN1CCc2c(sc3nc(SCC(=O)NCc4ccco4)n(-c4ccccc4)c(=O)c23)C1 | -15 | -1 | 1 | -3 | 6.4* | -4 | 1
O=C(NN=Cc1ccc(O)cc1)C(=O)NN=Cc1ccc(O)cc1 | 1 | 3 | / | 0 | 6.1* | 0 | 2
COCC(C)NC(=O)c1cc2c(ccc3ccccc32)oc1=O (stereo not drawn) | 2 | -1 | -2 | -4 | 0 | -3 | /
NC1(N2SC(S)=C3CCCC=C32)CCCCC1 | / | / | / | / | -1 | / | /
O=C(c1cc(C2CC2)nn1-c1ccccc1)N1CCN(Cc2ccccc2)CC1 | 2 | -1 | / | 0 | -1 | 4 | /
CC/C(=C/c1sc2ccc(C)cc2[n+]1CCCS(=O)(=O)[O-])SC | / | / | 3 | / | 4.8* | / | 3
COC(=O)C1CC(Cl)CN1c1ncc(C(F)(F)F)cc1Cl (stereo not drawn) | 0 | -4 | 0 | -5 | 5.1* | 14 | 0
O=C1N/C(=C\c2ccc(O)cc2)C(O)=C1C=NCc1ccccc1 | -3 | -1 | 0 | -4 | 4.9* | -3 | 4
O=C(NC1CCCCC1)C1CC(=O)N(c2ccccc2)C1 (stereo not drawn) | 2 | -1 | -1 | -6 | 0 | -10 | /
COC(=O)CSc1nc(N2CCOCC2)c2c(c1C#N)CCCC2 | 3 | -3 | 3 | -2 | 8.2* | 11 | 6.9*
O=c1[nH]c(CNCc2cccnc2)nc2ccccc12 | 1 | 0 | 0 | -4 | 1 | 6 | /
COC(=O)c1ccc2nc(-c3ccc(C)cc3)c(CC(C)(C)C)n2c1 | / | / | / | / | 0 | / | /
N#CCCn1cc(C(=O)Nc2ccccc2Br)c(-c2cc3ccccc3o2)n1 | -1 | -2 | -1 | -1 | 1 | 15 | /
CCOC(=O)[C@]12CCC=C1N(Cc1cccc3ccccc13)C(=O)[C@H](CC(=O)NCCc1ccccc1OC)C2 | 0 | / | / | -2 | 0 | -3 | /
CCc1nc(N)c(C#N)c(-c2ccccc2OC)c1C | 6 | -3 | 0 | -10 | 4.7* | 1 | 0
O=C(CN1CCN(Cc2ccccc2)CC1)N/N=C/C=C/c1ccco1 | 1 | 0 | -1 | -9 | 5.8* | 1 | 4
COc1ccc(OC)c(/C=N\NC(=O)c2ccc(-c3ccccc3)cc2)c1 | 3 | -5 | 1 | -5 | 1 | -23 | /
COc1cc(/C=N/NC(=O)c2ccc3c(c2)OCCO3)cc(Br)c1O | 2 | -6 | -4 | -5 | 5.2* | 8 | 5.3*
SMILES | MT1-MMP act inh | DAGLB inh | MIN6 prolif | MsrA act | MsrA inh | SKN-1 block | MsrA inh confirm
CSc1ccc(/C=N/NC(=O)c2ccc(O)cc2)cc1 | 3 | 1 | 0 | -7 | 7.9* | 2 | 5.8*
CCOC(=O)N1CCN(Cc2nc3cc(NC(=O)c4ccco4)ccc3n2C)CC1 | 0 | -2 | -3 | 0 | -1 | 5 | /
Nc1ccc(-c2nc3c(Cl)cc(N)cc3[nH]2)cc1 | 11 | 1 | -1 | -5 | 5.2* | -4 | 4
O=C(NCC1CCN(C(=O)C(=O)c2cccs2)CC1)c1ccc2c(c1)OCO2 | / | / | / | / | 0 | / | /
COc1ccccc1C(=O)NCCN=C1NS(=O)(=O)c2ccccc21 | 3 | 0 | -5 | -2 | 0 | 6 | /
NC(=O)c1ccsc1NC(=O)c1coc2ccccc2c1=O | 3 | 4 | -5 | -11 | 4.7* | -9 | 1
Nc1c([N+](=O)[O-])c(=O)oc2ccccc12 | 3 | 0 | -3 | -5 | 5.9* | 0 | 2
CC(C)C[C@@H]1NC(=O)[C@@H]2CSCCS(=O)(=O)N2C1=O | / | / | / | / | -1 | / | /
O=C(O)C(=Cc1ccc([N+](=O)[O-])cc1)c1ccccc1 | / | / | / | / | 3 | / | /
COc1cccc(C(=O)N[C@H](C(=O)N2CCC[C@H]2C(=O)NC2CCCC2)C2CCCCC2)c1 | / | / | / | / | 0 | / | /
COc1ccc(-c2cc(=O)c3cccc(CC(=O)O)c3o2)cc1 | / | / | / | / | 5.0* | / | 4.6*
CN(C)c1ccc(/C=N/NC(=O)CCCO)cc1 | -4 | / | 0 | -7 | 5.9* | 3 | 4
Cc1nc2ccccn2c1C(=O)N/N=C/c1ccc([N+](=O)[O-])o1 | -9 | 1 | -7 | 4 | 5.2* | -1 | 3
O=C(NCCN1C(=O)S/C(=C\c2ccccc2F)C1=O)C1=COCCO1 | / | -2 | 2 | -5 | 4.8* | 5 | 2
CCOC(=O)N1CCN(C(=O)c2ccc3c(c2)sc2nc(-c4ccc(OC)cc4)cn23)CC1 | 3 | 2 | -3 | 1 | 0 | 3 | /
CCCCNC(=O)C1(C)CCC(=O)N1CCc1c[nH]c2ccccc12 (stereo not drawn) | 5 | / | / | -3 | 0 | 13 | /
Cc1c(NC(=O)CCC(=O)N2CCCCC2)c(=O)n(-c2ccccc2)n1C | 0 | 2 | 0 | 0 | 1 | -1 | /
COC(=O)N[C@H]1CC=C[C@@H]1Cc1cccc(Oc2ccccc2)c1 | / | / | / | / | 0 | / | /
CCCCOc1ccc(C(=O)NCC(=O)NCC(c2ccc(OC)cc2)N2CCOCC2)cc1 (stereo not drawn) | 2 | 2 | 1 | -1 | 1 | 3 | /
COc1ccc(NC(=O)CSc2ccc(NC(C)=O)cc2)cc1S(=O)(=O)N1CCCCC1 | 6 | -2 | 1 | -1 | 0 | 2 | /
O=C(/C=C/c1ccc(Br)cc1)NC(=O)c1ccccc1O | 0 | -1 | -5 | -1 | 2 | 1 | /
CC(C)c1nc(NCCO)c(C#N)c2c1CCCC2 | -3 | -6 | 0 | -12 | 8.8* | -6 | 7.0*
O=S(=O)(Nc1nc2ccccc2nc1NCc1ccco1)c1ccc(F)cc1 | -10 | 4 | -1 | -2 | 3 | 25 | /

Compound activity from PubChem.
